Measured values collected from several papers.
Compare with care: the assays were run in different laboratories.
Cell line: MV4-11
Observed: cell growth or viability

| Compound | test | conditions | measurement | result |
| --- | --- | --- | --- | --- |
| N[C@@H](CC(=O)N1CCN(C(c2ccc(F)cc2)c2ccc(F)cc2)CC1)C(=O)N1Cc2ccccc2C1 | ATP luminescence | 24 h | IC50 | 1.48 µM |
| Cc1cc2c(cc1N1C(=O)c3cccc4c(CCCO)ccc(c34)C1=O)n(C)c(=O)n2C (racemic) | resazurin | – | GI50 | 2.63 µM |
| C/C(=N\NC(=O)c1cccc(S(=O)(=O)N2CCN(C)CC2)c1)c1cc(Cl)ccc1O | resazurin | 96 h | EC50 | 0.886 µM |
| Nc1nc(Nc2ccc3c(c2)CC[C@@H](N2CCCC2)CC3)nn1-c1cc2c(nn1)-c1ccccc1CCC2 | trypan blue | 72 h | IC50 | 0.247 µM |
| N[C@H]1CC[C@H](N[C@@H]2C[C@H]2c2ccccc2)CC1 | resazurin | 96 h | EC50 | 0.0001 µM |
| Cn1cc(-c2cc(N3CCCCS3(=O)=O)ccc2Oc2ccc(F)cc2F)c2c(F)c[nH]c2c1=O | CCK-8 | 72 h | GI50 | 0.0035 µM |
| CC(C)[C@H](N)C(=O)N1CCC[C@H]1B(O)O | ATP luminescence | 5 days | IC50 | 0.13 µM |
| COc1cc(-c2ncn(/C=C\C(=O)OC(C)C)n2)cc(C(F)(F)F)c1 | – | 72 h | IC50 | 0.028 µM |
| COC(=O)[C@H](C)Nc1ccnc(Nc2cccc(-c3cccnc3)c2)n1 | ATP luminescence | 72 h | EC50 | > 8 µM |
| C#CCN(C)Cc1ccccc1 | resazurin | 96 h | EC50 | > 2 µM |
| c1cc(Nc2nccc(NC3CCCCC3)n2)cc(-c2cnccn2)c1 | ATP luminescence | 72 h | EC50 | 0.053 µM |
| COc1cc(Nc2nccc(-c3cnn4nc(OC)ccc34)n2)cc(C(F)(F)F)c1 | ATP luminescence | – | IC50 | 0.048 µM |
| CCNc1ccnc(Nc2cccc(-c3cccnc3)c2)n1 | ATP luminescence | 72 h | EC50 | 0.035 µM |
| CN1CCN(C(=O)[C@H](CCCN[C@@H]2C[C@H]2c2ccc(F)cc2)NC(=O)c2ccc(-n3ccnn3)cc2)CC1 | resazurin | 96 h | EC50 | 0.0042 µM |
| c1cncc(Nc2nccc(NC3CCCCC3)n2)c1 | ATP luminescence | 72 h | EC50 | > 7 µM |
| O=C(NC1CCC1)c1ccc2nc(-c3cccc(NS(=O)(=O)NCCN4CCCCC4)c3)cn2c1 | ATP luminescence | 72 h | IC50 | 4.2 µM |
